# Experiments:
# healthy young subjects = assay: Safety and tolerability; type: in vivo, human
# In short: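 Adverse events were recorded by system organ class and preferred term in 12 healthy young subjects. Each received single fasted 25-mg doses in the morning and evening, open-label crossover, washout ≥11 days. Baselines were the last measurements before the morning dose and before the evening dose.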
# [1] = cited from earlier work
# [2] = Pharmacokinetics after single and multiple doses, part 1; type: in vivo, human; conditions: for AUCτ,ss,norm / Cmax,ss,norm / AUC0–24,norm / Cmax,norm / AUC(0-t) / AUC / Cmax: gMean (%CV); for AUC(0-t) / AUC / Cmax / Tmax: human, plasma, oral; for AUC: AUCτ,ss; for Tmax: median and range (minimum, maximum)
# In short: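 Randomised 3:1 double-blind placebo-controlled groups (9 active, 3 placebo) of healthy young or elderly subjects took 5- or 25-mg tablets. Dosing was a single dose on day 1, QD or BID for 10 days from day 4, and a single dose on day 14. Fasted on days 1 and 14. Blood was sampled through day 23 and urine after first and last doses (QD only). Plasma/urine LC-MS/MS used a seven-point calibration. Geometric mean (%CV) values were reported.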
# [3] = elderly, 25 mg QD, multiple dose
# [4] = elderly, 50 mg QD, multiple dose
structure (smiles),measurement,setting,value
C[C@@H](Oc1ccc(S(C)(=O)=O)cc1C(=O)N1C[C@@H]2C[C@]2(c2cc(C(F)(F)F)on2)C1)C(F)(F)F [BI 425809],"changes in laboratory parameters, vital signs, 12-lead ECG, examinations, suicidality, oxygen saturation, VAS","healthy young subjects; part 2, single 25 mg doses",No clinically relevant changes
same,serious AEs,"healthy young subjects; part 2, single 25 mg doses",No serious AEs were reported
same,Dizziness,"healthy young subjects; young, part 2, 25 mg QD",0 (–) n (%)
same,Eye disorders,"healthy young subjects; young, part 2, 25 mg QD",0 (–) n (%)
same,Gastrointestinal disorders,"healthy young subjects; young, part 2, 25 mg QD",0 (–) n (%)
same,General disorders and administration site conditions,"healthy young subjects; young, part 2, 25 mg QD",0 n (%)
same,Headache,"healthy young subjects; young, part 2, 25 mg QD",1 (8.3) n (%)
same,Infections and infestations,"healthy young subjects; young, part 2, 25 mg QD",1 (8.3) n (%)
same,Insomnia,"healthy young subjects; young, part 2, 25 mg QD",0 (–) n (%)
same,Musculoskeletal and connective tissue disorders,"healthy young subjects; young, part 2, 25 mg QD",0 (–) n (%)
same,Nasopharyngitis,"healthy young subjects; young, part 2, 25 mg QD",1 (8.3) n (%)
same,Nervous system disorder,"healthy young subjects; young, part 2, 25 mg QD",1 (8.3) n (%)
same,Ocular discomfort,"healthy young subjects; young, part 2, 25 mg QD",0 (–) n (%)
same,Psychiatric disorders,"healthy young subjects; young, part 2, 25 mg QD",0 (–) n (%)
same,Subjects with AEs leading to study discontinuation,"healthy young subjects; young, part 2, 25 mg QD",0 (–) n (%)
same,Subjects with investigator-defined drug-related AEs,"healthy young subjects; young, part 2, 25 mg QD",0 (–) n (%)
same,Total with AEs,"healthy young subjects; young, part 2, 25 mg QD",2 (16.7) n (%)
same,Vision blurred,"healthy young subjects; young, part 2, 25 mg QD",0 (–) n (%)
same,"Adjusted gMean ratio Cmax, tablet fasted vs. oral solution fasted",[1]; 90% CI 45.1–55.4,50.0%
same,"Adjusted gMean ratio AUC0–tz, tablet fasted vs. oral solution fasted",[1]; 90% CI 74.0–87.6,80.5%
same,"Adjusted gMean ratio AUC0–tz, tablet fed vs. strongly fasted","[1]; high-fat/high-calorie breakfast ~ 1000 kcal, 90% CI 115.7–137.0",125.9%
same,"Adjusted gMean ratio Cmax, tablet fed vs. strongly fasted","[1]; high-fat/high-calorie breakfast ~ 1000 kcal, 90% CI 128.3–157.4",142.1%
same,"increase in AUC, high-fat/high-calorie meal vs. fasted",[1]; single dose 25 mg tablet,26%
same,"increase in Cmax, high-fat/high-calorie meal vs. fasted",[1]; single dose 25 mg tablet,42%
same,median time to maximum plasma concentration,"[1]; single doses 0.5–150 mg, oral solution, young healthy male volunteers",~ 45 min
same,tolerability of single doses,"[1]; single doses up to 100 mg, oral solution, young healthy male volunteers",generally well tolerated
same,"dose proportionality of exposure parameters (Cmax, AUC0–24, Cmax,ss and AUCτ,ss)","[2]; 10 and 25 mg, tablet",dose proportionality was observed
same,linearity index,[2]; QD groups,~1
same,time to steady state after the start of multiple dosing,[2]; all treatment groups,2 to 6 days
same,dose proportionality of exposure,"[2]; doses of ≥ 50 mg, tablet",clearly less than dose proportional
same,"AUCτ,ss,norm",[2]; [3],439 (11.6) nmol·h/L/mg
same,"Cmax,ss,norm",[2]; [3],24.7 (10.9) nmol/L/mg
same,"AUC0–24,norm","[2]; elderly, 25 mg QD, single dose",139 (18.5) nmol·h/L/mg
same,"Cmax,norm","[2]; elderly, 25 mg QD, single dose",9.4 (18.7) nmol/L/mg
same,"AUCτ,ss,norm",[2]; [4],278 (30.8) nmol·h/L/mg
same,"Cmax,ss,norm",[2]; [4],16.0 (25.0) nmol/L/mg
same,"AUC0–24,norm","[2]; elderly, 50 mg QD, single dose",112 (17.9) nmol·h/L/mg
same,"Cmax,norm","[2]; elderly, 50 mg QD, single dose",7.43 (25.9) nmol/L/mg
same,AUC(0-t),"[2]; 10 mg, AUC0–24, young, 10 mg QD, single dose",1.41 µM·h
same,AUC,"[2]; 10 mg, young, 10 mg QD, multiple dose",3.87 µM·h
same,Cmax,"[2]; 10 mg, Cmax, young, 10 mg QD, single dose",109 nM
same,Tmax,"[2]; 10 mg, tmax,ss, young, 10 mg QD, multiple dose",4.5 h
same,AUC(0-t),"[2]; 25 mg, AUC0–24, elderly, 25 mg QD, single dose",3.46 µM·h
same,AUC(0-t),"[2]; 25 mg, AUC0–24, young, 25 mg QD, single dose",3.72 µM·h
same,AUC,"[2]; 25 mg, elderly, 25 mg QD, multiple dose",11 µM·h
same,AUC,"[2]; 25 mg, young, 25 mg QD, multiple dose",10.6 µM·h
same,Cmax,"[2]; 25 mg, Cmax, elderly, 25 mg QD, single dose",235 nM
same,Cmax,"[2]; 25 mg, Cmax, young, 25 mg QD, single dose",278 nM
same,Cmax,"[2]; 25 mg, Cmax,ss, elderly, 25 mg QD, multiple dose",618 nM
same,Cmax,"[2]; 25 mg, Cmax,ss, young, 25 mg QD, multiple dose",582 nM
same,Tmax,"[2]; 25 mg, tmax, elderly, 25 mg QD, single dose",3.5 h
same,Tmax,"[2]; 25 mg, tmax, young, 25 mg QD, single dose",4.5 h
same,Tmax,"[2]; 25 mg, tmax,ss, elderly, 25 mg QD, multiple dose",3 h
same,Tmax,"[2]; 25 mg, tmax,ss, young, 25 mg QD, multiple dose",3.75 h
same,AUC(0-t),"[2]; 50 mg, AUC0–24, elderly, 50 mg QD, single dose",5.62 µM·h
same,AUC(0-t),"[2]; 50 mg, AUC0–24, young, 50 mg QD, single dose",6.02 µM·h
same,AUC,"[2]; 50 mg, elderly, 50 mg QD, multiple dose",13.9 µM·h
same,AUC,"[2]; 50 mg, young, 50 mg QD, multiple dose",14.2 µM·h
same,Cmax,"[2]; 50 mg, Cmax, elderly, 50 mg QD, single dose",371 nM
same,Cmax,"[2]; 50 mg, Cmax, young, 50 mg QD, single dose",397 nM
same,Cmax,"[2]; 50 mg, Cmax,ss, elderly, 50 mg QD, multiple dose",802 nM
same,Cmax,"[2]; 50 mg, Cmax,ss, young, 50 mg QD, multiple dose",800 nM
same,Tmax,"[2]; 50 mg, tmax, elderly, 50 mg QD, single dose",4.5 h

# From publication PMC6061410 (Clinical Drug Investigation, 2018)
